procasp7 counter – counter-screen: procaspase-7 (human) activation | P55210 | recombinant procaspase-7, Ac-DEVD-pNA absorbance 405 nm; D23A/D198A/D206A triple mutant, cannot self-cleave; scale: DMSO 0, 5 µM enzyme 100 | activation, % at 8.5 µM | actives 0.093% (n = 330,000) | AID 463210;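 active = percent activation above the screen-wide mean plus 3 SD, cut at about 25% in these data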
Target sequence (P55210 whole entry D23A/D198A/D206A): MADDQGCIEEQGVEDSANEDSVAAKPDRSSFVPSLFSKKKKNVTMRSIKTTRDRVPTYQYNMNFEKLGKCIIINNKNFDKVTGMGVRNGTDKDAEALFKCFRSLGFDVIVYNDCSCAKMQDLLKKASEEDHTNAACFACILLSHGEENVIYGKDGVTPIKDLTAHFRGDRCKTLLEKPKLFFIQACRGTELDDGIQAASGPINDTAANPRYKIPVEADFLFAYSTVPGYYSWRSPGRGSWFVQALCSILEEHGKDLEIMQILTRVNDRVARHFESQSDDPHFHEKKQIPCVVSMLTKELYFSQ
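Assay system – Uncleavable procaspase-7 mutant enzyme · Quantity – 2 µM procaspase-7 mutant as dispensed · Times – 1 h preincubation, 2 h reaction · Dosing – single nominal 8.5 µM compound dose, 0.8% DMSO final · Buffer or medium – Zinc-free 50 mM HEPES buffer, pH 7.4, with NaCl and Triton X-100 · Detection – Epi-absorbance of released pNA at 405 nm, two timepoints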
procasp3 activ – procaspase-3 (human) activation; AID 463141; actives 0.11% (n = 330,000); recombinant procaspase-3 D3A, Ac-DEVD-pNA absorbance 405 nm; activation, % at 8.5 µM; P42574;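 active = activation above the mean of all tested compounds plus 3 SD, cut at about 21% in these data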
Target sequence (P42574 whole entry D9A/D28A/D175A): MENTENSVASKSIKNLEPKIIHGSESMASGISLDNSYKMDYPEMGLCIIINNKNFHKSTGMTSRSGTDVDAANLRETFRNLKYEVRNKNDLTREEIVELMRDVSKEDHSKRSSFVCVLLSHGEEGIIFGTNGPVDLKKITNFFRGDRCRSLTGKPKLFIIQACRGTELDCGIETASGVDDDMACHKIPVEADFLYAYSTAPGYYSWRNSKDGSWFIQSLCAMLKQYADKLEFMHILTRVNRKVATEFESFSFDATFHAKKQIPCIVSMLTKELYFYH
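Assay system: Procaspase-3 D3A mutant, all three cleavage aspartates alanine. Buffer or medium: Zinc-free HEPES saline buffer with Triton X-100. Times: 1 h compound preincubation, 2 h substrate hydrolysis at 25 °C. Measured by: 405 nm absorbance of p-nitroaniline, reads at 0 and 120 min. Read-out basis: percent activation relative to control range. Replicates: singlicate.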
AHR act – activators of human aryl hydrocarbon receptor; AHR-responsive luciferase reporter cells, luminescence; activation, % at 5 µM; actives 2.5% (n = 320,000); AID 2796; in the data active = activation above about 47%
PolyA inh – blocks polyadenylation in yeast reporter cells; S. cerevisiae SKY197-pL101 polyadenylation reporter, beta-gal luminescence; efflux-impaired pdr1/pdr3 knockout yeast; score 100 = 6 SD above DMSO; activity score, % at 12 µM; actives 0.02% (n = 300,000); AID 1875;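 active = lowest replicate activity score at least 50, where 100 means six control SD above control mean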;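 also: yeast exposed to compound for 9 h at 30 °C; higher score means more reporter readthrough which indicates perturbed polyadenylation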
Numbers stand for hits. Hits are enriched below; roughly 2.6% of the tested compounds scored in any of these assays.

For O=C(Nc1cccc(-c2cn3cccnc3n2)c1)c1ccc2c(c1)OCO2 the results were procasp7 counter inactive, procasp3 activ inactive, AHR act 49 and PolyA inh inactive.
Screening OC1CCN(c2c3c(nc4cc(-c5cccc(F)c5)nn24)CCCC3)CC1 returned procasp7 counter inactive, procasp3 activ inactive, AHR act inactive and PolyA inh inactive.
Screening COC(=O)Cc1nnc(Nc2cccc(C)c2)c2ccccc12 returned procasp7 counter inactive, procasp3 activ inactive, AHR act 61.5 and PolyA inh inactive.
For COc1ccc(OC)c(-c2csc(NC(=O)COC(=O)C3CCC3)n2)c1 the results were procasp7 counter inactive, procasp3 activ inactive and AHR act inactive.
`Cc1cc(C(F)(F)Cl)n2ncc(-c3ccccn3)c2n1` gave procasp7 counter inactive, procasp3 activ inactive, AHR act 64 and PolyA inh inactive.
For CC(C)c1nnc(NC(=O)COc2ccc3c(c2)OCO3)s1 the results were procasp7 counter inactive, procasp3 activ inactive, AHR act inactive and PolyA inh inactive.
Screening O=C(NC(=S)NN1CCCCC1c1cccnc1)c1ccc(Cl)cc1Cl (stereo not given) returned procasp7 counter inactive, procasp3 activ inactive, AHR act inactive and PolyA inh inactive.
`CC(=O)c1ccc(Nc2cc(C)nc3ccccc23)cc1` gave procasp7 counter inactive, procasp3 activ inactive, AHR act inactive and PolyA inh inactive.
`CCOc1cc(C(=O)NC2=NCCS2)cc(OCC)c1OCC` gave procasp7 counter inactive, procasp3 activ inactive, AHR act 55 and PolyA inh inactive.
CC(=O)Nc1cccc(OCc2ccc(F)cc2)c1 was read as procasp7 counter inactive, procasp3 activ inactive, AHR act inactive and PolyA inh inactive.
`COc1cc(C(=O)Nc2nnc(C)s2)cc(OC)c1OC` gave procasp7 counter inactive, procasp3 activ inactive, AHR act 69.3 and PolyA inh inactive.
`COc1cc(NS(=O)(=O)c2ccc(-c3ccc(=O)[nH]n3)o2)cc(OC)c1OC` gave procasp7 counter inactive, procasp3 activ inactive, AHR act inactive and PolyA inh inactive.
Screening CCOc1ccccc1NC(=O)NC(C)c1ccc2c(c1)OCO2 (stereo not given) returned procasp7 counter inactive, procasp3 activ inactive, AHR act 58.2 and PolyA inh inactive.
For N#CC1(C#N)C2=C(CCCC2)NC(c2ccccc2)C1(C#N)C#N (stereo not given) the results were procasp7 counter inactive, procasp3 activ inactive, AHR act inactive and PolyA inh 159.
Screening CCOC(=O)c1cn2nc(SCc3ccccc3)nc2nc1C returned procasp7 counter inactive, procasp3 activ inactive, AHR act inactive and PolyA inh inactive.
Cn1c(N)c(C(=O)Nc2ccc3ccccc3c2)sc1=S was read as procasp7 counter inactive, procasp3 activ inactive, AHR act 93.2 and PolyA inh inactive.
Screening Cc1ccccc1-c1nc(-c2ccc(NC(=O)c3ccc(Br)o3)cc2)no1 returned procasp7 counter inactive, procasp3 activ inactive, AHR act inactive and PolyA inh inactive.
`COc1ccc2nc(NC(=O)c3ccccc3[N+](=O)[O-])sc2c1` gave procasp7 counter inactive, procasp3 activ inactive, AHR act inactive and PolyA inh inactive.
O=C(Nc1ccccc1)Nc1cccc(-c2cn3cccnc3n2)c1 was read as procasp7 counter inactive, procasp3 activ inactive, AHR act inactive and PolyA inh inactive.
For CCn1c2ccccc2c2cc(N=C3SC(CC(=O)Nc4ccccc4OC)C(=O)N3CCOC)ccc21 (stereo not given) the results were procasp7 counter inactive, procasp3 activ inactive, AHR act 62.3 and PolyA inh inactive.
O=C1C(Cl)=C(Nc2ccccc2O)C(=O)N1c1ccccc1 was read as procasp7 counter inactive, procasp3 activ inactive, AHR act 55 and PolyA inh inactive.
For N#CCOc1ccccc1/C=C/c1nc2ccccc2c(=O)[nH]1 the results were procasp7 counter inactive, procasp3 activ inactive, AHR act 62 and PolyA inh inactive.
Cc1ccc(-c2n[nH]c(=S)n2/N=C/c2cccs2)cc1 was read as procasp7 counter inactive, procasp3 activ inactive, AHR act 55.0 and PolyA inh inactive.
O=C(N/N=C\C=C\c1ccc2c(c1)OCO2)c1cccnc1 was read as procasp7 counter inactive, procasp3 activ inactive and AHR act 68.
For COc1ccccc1NC(=O)Nc1cc(C(C)C)ccc1C the results were PolyA inh inactive.
For Cc1nc2sc(C(c3ccco3)N3CCc4ccccc4C3)c(O)n2n1 (stereo not given) the results were procasp7 counter inactive, procasp3 activ inactive, AHR act 51.2 and PolyA inh inactive.
For COc1cc(NC(=O)C2CCCCC2)c(OC)cc1NC(=O)c1ccccc1 the results were procasp7 counter inactive, procasp3 activ inactive, AHR act 54.4 and PolyA inh inactive.
For CCCCN1CC(=O)N2[C@H]3c4ccc(OC)cc4OC[C@@H]3[C@H](c3ccccc3)[C@]2(C)C1=O the results were procasp7 counter inactive, procasp3 activ inactive and AHR act inactive.
For CCOc1ccccc1/C=N/NC(=O)c1nnn(-c2nonc2N)c1CN1CCCC1 the results were procasp7 counter inactive, procasp3 activ inactive, AHR act inactive and PolyA inh inactive.
`COc1ccc(S(=O)(=O)Nc2cc3c4c(oc3c3ccccc23)CC(C)(C)CC4=O)cc1` gave procasp7 counter inactive, procasp3 activ inactive, AHR act inactive and PolyA inh inactive.
`COC(=O)/C(=C\Nc1ccccc1N)c1ncc(C(F)(F)F)cc1Cl` gave procasp7 counter inactive, procasp3 activ inactive, AHR act 69.4 and PolyA inh inactive.
`Cn1nnnc1SCC(=O)Nc1ncc(C(F)(F)F)cc1Cl` gave procasp7 counter inactive, procasp3 activ inactive and AHR act inactive.
CCOC(=O)c1c(C)n(-c2ccccc2)c2ccc(OCCN(C)C)cc12 was read as procasp7 counter inactive, procasp3 activ inactive, AHR act inactive and PolyA inh inactive.
`CCOc1ccccc1NC(=O)c1csc(C)c1C` gave procasp7 counter inactive, procasp3 activ inactive, AHR act 71 and PolyA inh inactive.
For CN1CCC(=O)N([C@H](CN=[N+]=[N-])Cc2ccccc2)CC1 the results were procasp7 counter inactive, procasp3 activ inactive, AHR act inactive and PolyA inh inactive.
For Cc1ccc(C)c(N2CCN(c3ncccc3[N+](=O)[O-])CC2)c1 the results were procasp7 counter inactive, procasp3 activ inactive, AHR act inactive and PolyA inh inactive.
Screening COc1cc(-c2nc3c4ccccc4nc(=S)n3[nH]2)cc(OC)c1OC returned procasp7 counter inactive, procasp3 activ inactive, AHR act 71.3 and PolyA inh inactive.
COc1cccc2sc(NNC(=O)C3=COCCO3)nc12 was read as procasp7 counter inactive, procasp3 activ inactive, AHR act inactive and PolyA inh inactive.

High-throughput results deposited in PubChem by several laboratories.
